According to article PMC3277802 (Journal of Controlled Release, 2011):

What was measured:
[1] = system: NIH/3T3 cells; test: Cytotoxicity by MTS assay, NIH/3T3; assay type: cell-based; conditions: free polymer, 4 hrs exposure, MTS at 48 hrs; four-parameter fit
Method in brief: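 Polymers at a range of concentrations were made up in ddH2O and diluted 10-fold into reduced-serum MEM. NIH/3T3 cells were rinsed once with PBS and exposed for 4 hrs. At 48 hrs MTS reagent was added, followed by 3 hrs of incubation and absorbance reading at 490 nm. IC50 was expressed in amine equivalents and obtained by a four-parameter variable-slope nonlinear fit.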

[2] = biological target: T1, human liver cathepsin B (Homo sapiens, UniProt P07858); test: Polyplex destabilization by DLS under cathepsin B treatment; assay type: in vitro ADME; conditions: 4 N:P, 5.33 μg/mL DNA, pH 5, 37 °C
Method in brief: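 Polyplexes were formed at 4 N:P: pCMV-Luc2 plasmid (0.1 mg/mL in ddH2O) was mixed with an equal volume of polymer for 10 min at room temperature. These were added to pre-activated cathepsin B (1.28 μg/mL final, pH 5 acetate) at 5.33 μg/mL DNA final. The sample sat in a capped cuvette pre-equilibrated at 37 °C. DLS particle size was read every 15 min for 8 hrs.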

[3] = biological target: T1, human liver cathepsin B; test: Cathepsin B-mediated polymer degradation; assay type: in vitro ADME; conditions: for Cathepsin B degradation of polymer (in words): 44 μg/mL polymer, 1.28 μg/mL cathepsin B, acetate pH 5, 37 °C, SEC; for Degradation Type: Table 1 summary of peptidase susceptibility of copolymer
Method in brief: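 HPMA-oligolysine copolymers were made by RAFT polymerization. Cathepsin B was pre-activated with DTT/EDTA at 37 °C for 15 min, then used in pH 5 acetate/EDTA buffer at 1.28 μg/mL final. Polymer was 44 μg/mL final, at 37 °C. Aliquots taken over time were stopped with E-64. Relative differential refractive index profiles from SEC were compared, with supporting MALDI-TOF MS.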

[4] = biological target: T1, human liver cathepsin B; assay type: in vitro ADME; conditions: 4 N:P, 5.33 μg/mL DNA, cathepsin B pH 5, 37 °C; normalized to plasmid-only
Method in brief: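 Plasmid was pre-labelled with YOYO-1 (dye:base pair 1:50, 1 hr, room temperature) and complexed with polymer at 4 N:P. Polyplexes were incubated with pre-activated cathepsin B (pH 5 acetate, 37 °C) at 5.33 μg/mL DNA final. Timed aliquots were stopped with E-64 and diluted in ddH2O. Fluorescence was read at ex 491/em 509 nm and normalized to uncomplexed plasmid signal.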

YOYO-1 fluorescence relative to free plasmid by 8 hrs of cathepsin B exposure [4] [%] | Substance | IC50 (μg/mL), NIH/3T3 [1] [µg/mL] | Polyplex particle size over 8 hrs cathepsin B treatment ([2]; DLS every 15 min) | Cathepsin B degradation of polymer (in words) [3] | Degradation Type [3] | Polyplex particle size at start of cathepsin B treatment ([2]; DLS) | Polyplex particle size after 4 hrs cathepsin B treatment (plateau) ([2]; DLS every 15 min)
 | HPMA-co-MaAhx(D)FKFLAhx(D)K10 [pH(D)Cath(D)K10] | 30.3 | ~ 150 nm | no degradation | None |  | 
70 | HPMA-co-MaAhxFKFLAhxK10 [pHCathK10] | 29.7 |  |  | Endo/exopeptidase | ~ 150 nm | about 500 nm
 | HPMA-co-MaAhxK10 [reference compound] |  |  | observed MW shift over 4hrs is comparable to 10 min with pHCathK10 |  |  | 
 | HPMA-co-MaAhxFKFLAhx(D)K10 [pHCath(D)K10] | 28.7 | ~ 600 nm |  |  |  | 
